Source: PubChem
The sample as a whole holds a higher share of hits than the screen did.
DTT redox prof: compounds producing H2O2 with reducing agent – biochemical, NIH compound library profiling, artefact control for MLSCN library redox annotation, primary screen; DTT-dependent redox cycling H2O2, phenol red/HRP absorbance; 100% = 100 µM peroxide control, 0% = buffer; AID 878; 0.03% of 200,000 active; activation, % at 10 µM;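 active = activation of at least 50% relative to the plate's high and low controls in the primary single-dose screen; inactive = activation below 50%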;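 note: compound incubated with DTT at 0.8 mM final as the reducing agent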
T cruzi inh: blocks replication of Trypanosoma cruzi. 1.4% of 300,000 active. T. cruzi beta-gal in NIH3T3, luminescence, 90 h. inhibition, % (concentration not given with the values). AID 1885;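 active = mean inhibition across valid replicates above about 55%, limit read from the data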;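 note: signal also drops with host cell toxicity which is not excluded here; 0% = plate median of DMSO wells and 100% = zero luminescence signal; higher percent means less beta-gal luminescence so fewer parasites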
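Assay system: NIH/3T3 fibroblasts plus reporter T. cruzi. Amount: NIH/3T3 cells, 5,000 per well. Buffer or medium: DMEM, 2% fetal bovine serum. Doses: compound pinned at 50 nL/well, DMSO. Schedule: ≥90 h infection period, 3 h prior cell attachment. Signal: luminescent β-galactosidase signal after 60 min lysis. Read-out: parasite load inhibition, %.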
MPTP inh: blocks calcium-induced mitochondrial swelling; isolated mouse mitochondria, Ca2+ swelling absorbance, 30 min; inhibition, % at 10 µM; 1.4% of 360,000 active; AID 602449;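 active = inhibition of 50% or more, scaled per plate between neutral and stimulator controls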;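 note: 0% = DMSO wells given calcium and 100% = 1 mM EGTA wells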
Lipid droplet: hepatic lipid droplet formation modulation; AML12 mouse hepatocytes, oleate lipid droplets, BODIPY imaging; inhibition, % at 6.5 µM; AID 1656; 0.4% of 240,000 active;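 active = lipid droplet intensity inhibited by at least 50%, with more than 500 cells counted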
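material = mouse AML12 hepatocyte cell line, fixed after treatment | also added = 100 µM oleic acid challenge | doses = compound at 6.5 µM only | schedule = overnight exposure | technique = Image-based BODIPY and DAPI two-channel analysis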
Lmaj promast: reduces viability of Leishmania major promastigotes; inhibition, % at 10 µM; 9% of 200,000 active; resazurin fluorescence viability; in the data active = inhibition above about 50%;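 note: promastigotes grown with compound for 44 hours at 28 °C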
* hit, by the source's call; ? = inconclusive; . = no result given.

SMILES | DTT redox prof | T cruzi inh | MPTP inh | Lipid droplet | Lmaj promast
Cc1ccc(C)c(S(=O)(=O)N2CCCOC2CNC(=O)C(=O)NCCC2=CCCCC2)c1 (configuration not stated) | -0.3 | 12.6 | -1.2 | -0.4 | 2.4
COc1ccc(NC(=O)c2cc(-c3cc(OC)c(OC)c(OC)c3)nc3ccccc23)cc1OC | . | -16.1 | -1.1 | -10.9 | .
CC(=O)NC12CC3CC(C1)CC(C(=O)N1CCN(S(=O)(=O)c4ccc(C(C)C)cc4)CC1)(C3)C2 | . | 10.9 | -1.2 | . | .
Cc1nccn1-c1cc(C(C)(C)C)nc2c(-c3ccccc3)cnn12 | 0.1 | -10.8 | -2.2 | 16.4 | 66.8*
O=C(Nc1ccc2c(c1)OCCO2)C(C1CC1)N1CCN(c2ccc(C(F)(F)F)cn2)CC1 (configuration not stated) | . | . | 0.2 | . | .
CCN1C=C(C(=O)c2ccccc2)C(=O)CC1 | . | . | 0.9 | . | .
CCOC(=O)c1cnc2c(N=Nc3ccccc3)c(N)nn2c1N | -4.9 | 17.5 | 2.3 | . | 68.0*
Cc1c(/C=N/Nc2ccc(F)cc2)c(O)n(C)c(=O)c1C#N | -0.2 | -10.9 | 17.8 | -12.5 | 60.2*
O=C(/C=C\c1ccccc1OC(=O)c1ccccc1F)c1cc2ccccc2o1 | 1.4 | -3.4 | 2.5 | 9.7 | 52.5*
CCN(C(=O)CSc1n[nH]c(N)n1)C1CCCCC1 | . | . | 0.6 | . | .
CC(=O)Nc1ccc(CN2CCCC(C(=O)c3ccc(C(F)(F)F)cc3)C2)cc1 (configuration not stated) | 0.9 | 2.5 | 0.5 | -2.1 | 82.2*
O=C(Cc1ccccc1)NCC(=O)Nc1cccc(Cl)c1 | . | -5.2 | 0.8 | -8.1 | .
COc1cc2[nH]c(=O)n3nc(-c4ccccc4)nc3c2cc1OC | 0.4 | 20.7 | 1.9 | 4.0 | 50.4*
NCC(O)(c1ccc(Cl)cc1)c1ccc(Cl)cc1 | -1.1 | 50.3 | -2.1 | 1.6 | 94.4*
COC(=O)CC1C(=O)NCCN1C(=O)CSc1nnnn1-c1ccc(Cl)cc1 (configuration not stated) | 0.2 | -4.4 | -5.2 | -1.8 | 2.2
Cc1nn(-c2ccc(F)cc2)c(Cl)c1/C=N/NC(=O)c1cccc(S(=O)(=O)N2CCCC2)c1 | 2.9 | -6.8 | 4.0 | -26.0 | 54.5*
CN(C)Cc1ccccc1COc1ccccc1 | -0.2 | 1.7 | 0.6 | -2.8 | 1.9
O=C(Nc1ccccc1OC(F)F)c1ccc(-n2cncn2)c([N+](=O)[O-])c1 | . | -9.6 | -1.3 | . | .
C=CC[C@@H](CC(=O)OC(C)(C)C)C(=O)OC[C@H]1CCCN1C(=O)[C@@H](CC=C)CC(=O)N(CCO)Cc1ccccc1 | . | . | 1.4 | . | .
Cc1ccc(CN2CCCN(C)CC2)c(C)c1 | . | 39.3 | -1.6 | 11.3 | .
BrC(=C\c1ccccc1)/C=N/n1cnnc1 | 0.2 | 50.4 | 0.3 | -12.1 | 100.4*
O=C(NC(=S)Nc1ccc2c(c1)OCCO2)c1cccc(Br)c1 | -0.9 | -32.5 | 2.4 | 7.6 | 68.1*
COc1ccc(CCNC(=O)c2c(O)c3cc(OC)c(OC)cc3[nH]c2=O)cc1OC | . | . | 0.6 | . | .
CN1C(=S)N(c2cccnc2)C(=O)/C1=C\c1ccc(N(C)C)cc1 | 0.1 | -6.4 | 7.4 | 3.5 | -2.5
O=C(NNC(=O)c1cc(-c2ccccc2)nc2ccccc12)Nc1cccc(Cl)c1 | 0.1 | 24.5 | 3.5 | -3.0 | 99.2*
SMILES | DTT redox prof | T cruzi inh | MPTP inh | Lipid droplet | Lmaj promast
CCOC(=O)C1(C)NC(c2cccc(C)c2)C2C(=O)N(c3ccccc3)C(=O)C21 (configuration not stated) | . | 6.9 | 0.1 | 0.1 | .
CC(CC(=O)N1CCN(c2ccc(C(F)(F)F)cn2)CC1)n1ccnc1 (configuration not stated) | -1.3 | 67.5* | -1.1 | -7.8 | 11.4
Cc1ccc(C(=O)Cc2ccccc2)o1 | . | 1.3 | 1.3 | . | .
CC1=CC(=O)N(c2ccn(C)n2)C1=O | . | -1.2 | 1.8 | 17.7 | .
COc1ccc2oc(=O)c(C(=O)C[n+]3cccc(C)c3)cc2c1 | -0.3 | 6.1 | -0.3 | -22.4 | -2.9
O=C(NCC(c1cccnc1)N1CCN(c2ccc(F)cc2)CC1)c1ccc2c(c1)OCO2 (configuration not stated) | 0.1 | ? | -0.1 | 0.3 | 95.0*
C=CCOc1ccccc1CNCc1ccc(F)cc1 | -0.6 | 3.3 | 0.9 | 17.2 | 56.5*
O=C(Nc1ccc(S(=O)(=O)Nc2ccc(F)cc2)cc1)c1ccc(CN2CCOCC2)cc1 | -1.6 | 8.4 | 0.1 | 0.5 | 98.5*
Cc1ccc2c(C)c(C(=O)N3CCC(O)(c4ccccc4)CC3)oc2c1C | . | 23.2 | -0.5 | -0.5 | .
CC(NC(=O)CN1C(=O)NC(Cc2ccccc2)(Cc2ccccc2)C1=O)C12CC3CC(CC(C3)C1)C2 (configuration not stated) | 0.9 | 61.3* | -0.6 | 6.4 | 24.1
COc1ccc(CC2(CO)CCN(Cc3ccncc3)CC2)cc1 | -1.7 | 11.2 | 2.1 | -3.8 | 88.5*
O=C(N/N=C/c1sc2ccccc2c1O)c1cccc2ccccc12 | 9.1 | 26.6 | 45.3 | -14.5 | 86.4*
CC(COc1cccc2ccccc12)CN1CCN(C)CC1 (configuration not stated) | -0.4 | 66.1* | 1.0 | . | 83.5*
COc1ccc(C(CNC(=O)c2cccc(S(=O)(=O)NCc3ccccc3)c2)N2CCOCC2)cc1 (configuration not stated) | . | 7.9 | -0.9 | . | .
C=CCn1c(O)c(N=NC(=O)OC(C)(C)C)c2ccccc21 | 0.1 | 13.1 | 0.1 | 20.2 | 0.7
NC(=O)NOCc1ccccc1F | -1.6 | -11.4 | -1.4 | -3.0 | 0.4
COc1cccc(CN2CCNC(=O)C2CC(=O)NCCOc2cccnc2)c1 (configuration not stated) | -0.9 | -2.7 | 1.9 | -5.0 | -2.4
CCn1c(C)nc2cc(C(=O)N/N=C(\C)c3ccccc3O)ccc21 | -0.4 | -7.9 | -3.5 | 7.4 | -6.0
COc1ccc(CN=Cc2[nH]c3ccc(Br)c(Cl)c3c2O)cc1 | -2.4 | 55.1* | 5.8 | -3.1 | 98.6*
COc1cccc(C(=O)N2CCN(C3CCC(c4ccccc4)CC3)CC2)c1 (configuration not stated) | -0.8 | 27.8 | -0.4 | -3.0 | 88.9*
O=C(Nc1ccc(S(=O)(=O)NC2=NCCCCC2)cc1)c1cc(S(=O)(=O)N2CCOCC2)ccc1F | . | -7.6 | -2.5 | 2.4 | .
O=C(CSc1nnc(-c2ccc(Cl)cc2)n1Cc1ccco1)c1cccs1 | 4.9 | -8.9 | 0.1 | -24.4 | 80.1*
O=[N+]([O-])c1ccc(O)c(/C=N/Nc2nc3ccccc3[nH]2)c1 | 0.0 | 32.3 | 9.4 | -3.0 | 99.6*
COc1cnc(-c2ccccn2)nc1Oc1c(C)cccc1C | -0.2 | -51.1 | -0.1 | -4.4 | 72.1*
COc1ccc(F)c(CN2CCC(CO)(Cc3cccc(C(F)(F)F)c3)CC2)c1 | -1.8 | 19.0 | 1.6 | -18.7 | 83.5*
CC1Cc2ccccc2N1C(=O)CSc1nc2c(c(=O)n(C)c(=O)n2C)n1Cc1ccccc1 (configuration not stated) | -0.7 | 56.7* | 0.8 | . | 63.5*
